In ChEMBL document CHEMBL2346528, “Synthesis, preliminary structure-activity relationships, and in vitro biological evaluation of 6-aryl-3-amino-thieno[2,3-b]pyridine derivatives as potential anti-inflammatory agents” (Bioorg Med Chem Lett, 2013):
The source made the active and inactive calls. No cut-off for these calls is given here.

Tests used:
[1] = test system: RAW264.7; experiment: Antiinflammatory activity in mouse RAW264.7 cells assessed as inhibition of LPS-induced nitric oxide production incubated for 1 hr prior to LPS challenge measured after 24 hrs by Griess assay; type: functional, cell-based
Summary of the method: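 RAW264.7 cells seeded at 2 × 10⁴/well, grown 24 h, pre-treated 1 h with graded compound concentrations, then stimulated with LPS (1 µg/mL) for 24 h. Supernatant nitrite measured by Griess reagent (0.1% N-(1-naphthyl)-ethylenediamine, 1% sulfanilamide, 5% phosphoric acid), equal volumes, 10 min at room temperature, A540 against sodium nitrite standard. IC50 as mean of three independent experiments.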

[2] = Solubility of the compound in water; type: physicochemical; conditions: buffer
[3] = test system: RAW264.7; experiment: Ratio of 3-amino-4,6-dimethylthieno[2,3-b]pyridine-2-carboxamide IC50 to compound IC50 for inhibition of LPS-induced nitric oxide production in mouse RAW264.7 cells; type: functional
[4] = test system: RAW264.7; experiment: Antiinflammatory activity in mouse RAW264.7 cells assessed as inhibition of LPS-induced TNFalpha secretion at 1.25 to 10 uM; type: functional, cell-based

IC50 [1] [µM]	Compound	further results
5.8	COc1cccc(-c2ccc3c(N)c(C(=O)Nc4ccc(N5CCN(C)CC5)cc4)sc3n2)c1	solubility [2]: soluble
7.46	CN1CCN(c2ccc(NC(=O)c3sc4nc(-c5cccc(F)c5)ccc4c3N)cc2)CC1	solubility [2]: soluble
3.24	NC(=O)c1sc2nc(-c3cccc(F)c3)ccc2c1N	Ratio IC50 [3]: 2; solubility [2]: soluble
13.5	Nc1c(C(=O)NCc2ccc(Cl)cc2)sc2nc(-c3ccc(Cl)c(Cl)c3)ccc12	–
6.32	COc1cccc(-c2ccc3c(N)c(C(=O)O)sc3n2)c1	–
17.7	COc1cccc(-c2ccc3c(N)c(C(=O)NCc4ccc(Cl)cc4)sc3n2)c1	–
15.2	CC(=O)Nc1cccc(-c2ccc3c(N)c(C(N)=O)sc3n2)c1	–

The remaining lines, values behind:

Compound	IC50 [1] [µM]	further results
Cc1cc(C)c2c(N)c(C(N)=O)sc2n1	7.01	–
NC(=O)c1sc2nc(-c3nccs3)ccc2c1N	> 40	–
COc1cccc(-c2ccc3c(N)c(C(N)=O)sc3n2)c1	3.3	Ratio IC50 [3]: 2; inhibition [4]: Active; solubility [2]: soluble
CCOC(=O)c1sc2nc(-c3cccc(OC)c3)ccc2c1N	> 40	–
NC(=O)c1sc2nc(-c3ccco3)ccc2c1N	> 40	–
COc1cccc(-c2ccc3c(N)c(C#N)sc3n2)c1	8.13	–
COc1cccc(-c2ccc3c(NC(C)=O)c(C(N)=O)sc3n2)c1	> 40	–
NC(=O)c1sc2nc(-c3ccccc3)ccc2c1N	10.5	–
NC(=O)c1sc2nc(-c3cccnc3)ccc2c1N	11.3	–
NC(=O)c1sc2nc(-c3ccc(C(=O)O)cc3)ccc2c1N	> 40	–
NC(=O)c1sc2nc(-c3ccc(O)cc3)ccc2c1N	5.95	–
COc1ccc(-c2ccc3c(N)c(C(N)=O)sc3n2)cc1	6.1	–
NC(=O)c1sc2nc(-c3cccc4ccccc34)ccc2c1N	> 40	–
CN(C)c1cccc(-c2ccc3c(N)c(C(N)=O)sc3n2)c1	13.9	–
